Active and inactive are the calls of the source. The calls are words filed in the database; no cut-off is given here.

The term IC50 denotes the concentration needed to halve the response being measured. As usually defined, the Kd is the free concentration of one partner at which half of the binding sites on the other are occupied at equilibrium, for simple one-to-one binding. As usually defined, the DC50 is the concentration giving 50% degradation.

Test [1] concerns the target T1, Protein cereblon/Dual specificity tyrosine-phosphorylation-regulated kinase 2 (Homo sapiens, UniProt Q92630+Q96SW2). Nature of the test: PROTAC activity at CRBN/DYRK2 in human HeLa cells assessed as induction of DYRK2 degradation at 5 to 10 uM incubated for 24 hrs by Western blot analysis. It is filed as cell-based. Particulars: dose 5-10 µM. In short, it runs like this:
(§1)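 HeLa cells treated 24 h (one series at 10 and 20 μM, another at 5 and 10 μM); DYRK2 immunoblotted with GAPDH loading reference; band quantitation as mean ± SEM of three independent replicates, one-way ANOVA.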

Test [2] addresses T1, Protein cereblon/Dual specificity tyrosine-phosphorylation-regulated kinase 2. Nature of the test: PROTAC activity at CRBN/DYRK2 in human HeLa cells assessed as reduction in DYRK2 protein level at 5 to 10 uM incubated for 12 hrs by Western blot analysis. It is filed as cell-based. Particulars: dose 5-10 µM.
A further test deals with MDA-MB-231. The test is described as follows: Antiproliferative activity against human MDA-MB-231 cells assessed as inhibition of cell proliferation by CCK-8 assay. It is filed as functional, cell-based.
For test [3], the target named is T2, Dual specificity tyrosine-phosphorylation-regulated kinase 2 (Homo sapiens, UniProt Q92630).
T2 sequence (Q92630 whole entry): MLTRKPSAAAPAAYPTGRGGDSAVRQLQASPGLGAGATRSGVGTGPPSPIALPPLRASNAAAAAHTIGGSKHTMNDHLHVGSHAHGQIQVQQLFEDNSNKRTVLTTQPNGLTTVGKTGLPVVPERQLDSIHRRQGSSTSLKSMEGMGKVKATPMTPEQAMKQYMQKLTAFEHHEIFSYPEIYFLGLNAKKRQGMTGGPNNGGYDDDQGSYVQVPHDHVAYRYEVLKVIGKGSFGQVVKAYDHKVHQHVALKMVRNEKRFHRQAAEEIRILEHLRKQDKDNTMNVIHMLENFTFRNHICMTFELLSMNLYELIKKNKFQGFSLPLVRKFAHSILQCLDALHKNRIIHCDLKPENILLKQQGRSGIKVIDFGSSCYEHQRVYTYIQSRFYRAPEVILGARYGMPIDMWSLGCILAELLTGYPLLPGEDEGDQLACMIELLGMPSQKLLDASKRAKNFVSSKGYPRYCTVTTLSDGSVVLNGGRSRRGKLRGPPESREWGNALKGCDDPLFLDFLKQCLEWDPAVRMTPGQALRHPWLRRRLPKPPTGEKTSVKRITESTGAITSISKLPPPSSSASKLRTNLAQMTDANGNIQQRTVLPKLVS
Nature of the test: Inhibition of human recombinant DYRK2 using KKISGRLSPIMTEQ as substrate incubated for 60 mins in the presence of ATP by ADP-Glo kinase assay. (ADP-Glo turns the ADP formed in a reaction into a luminescent signal.)

For test [4], the target named is T2, Dual specificity tyrosine-phosphorylation-regulated kinase 2. The test is described as follows: Binding affinity to DYRK2 (unknown origin) assessed as dissociation constant by SPR analysis. On the technique in general: In SPR one partner is held on a chip, and binding of the other changes the refractive index at the surface.
The target in test [5] is T1, Protein cereblon/Dual specificity tyrosine-phosphorylation-regulated kinase 2. Nature of the test: PROTAC activity at CRBN/DYRK2 in human HeLa cells assessed as induction of DYRK2 degradation at 10 to 20 uM incubated for 24 hrs by Western blot analysis. The format is cell-based. Particulars: dose 10-20 µM. In short, it runs like this:
as §1

Test [6] has the same target. Nature of the test: PROTAC activity at CRBN/DYRK2 in human HeLa cells assessed as induction of DYRK2 degradation incubated for 24 hrs by Western blot analysis. It is filed as cell-based. In short, it runs like this:
(§2)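 HeLa cells exposed to graded concentrations for 24 h; DYRK2 Western blot normalised to GAPDH, three independent replicates (mean ± SEM); DC50 derived from concentration series.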
On the technique in general: A western blot detects proteins with antibodies after separation by electrophoresis.

For test [7] the target is unchanged. The test is described as follows: PROTAC activity at CRBN/DYRK2 in human HeLa cells assessed as induction of DYRK2 degradation at 2.5 to 40 uM incubated for 24 hrs by Western blot analysis. It is filed as cell-based. Particulars: dose 2.5-40 µM. In short, it runs like this:
as §2

Test [8] has the same target. Nature of the test: PROTAC activity at CRBN/DYRK2 in human MDA-MB-231 cells assessed as induction of DYRK2 degradation at 2.5 to 40 uM incubated for 24 hrs by Western blot analysis. The format is cell-based. Particulars: dose 2.5-40 µM. In outline:
(§3)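 MM231 cells given graded concentrations for 24 h; DYRK2 Western blot with GAPDH loading reference, three independent replicates (mean ± SEM); DC50 taken from concentration–degradation data.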

Test [9] shares this target. The test is described as follows: PROTAC activity at CRBN/DYRK2 in human HeLa cells assessed as decrease in DYRK2 level at 5 uM by Western blot analysis. The format is cell-based. Particulars: time 3-24 hrs, TDE = time-dependent effect. In outline:
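HeLa cells held at 5 μM over a time course (3 to 24 h); DYRK2 immunoblot normalised to GAPDH, quantified from three independent replicates, one-way ANOVA.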

The target is the same in test [10]. The test is described as follows: PROTAC activity at CRBN/DYRK2 in human MDA-MB-231 cells assessed as decrease in p53 phosphorylation at Ser46 residue at 5 to 20 uM incubated for 12 hrs by Western blot analysis. It is filed as cell-based. Particulars: dose 5-20 µM. In outline:
(§4)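 MM231 cells exposed 12 h across 1.25 to 20 μM; phospho-p53 (Ser46) and phospho-c-Myc (Ser62) immunoblotted, GAPDH loading reference; mean ± SEM of three independent replicates, one-way ANOVA.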

For test [11] the target is unchanged. The test is described as follows: PROTAC activity at CRBN/DYRK2 in human MDA-MB-231 cells assessed as decrease in c-Myc phosphorylation at Ser62 residue at 5 to 20 uM incubated for 12 hrs by Western blot analysis. The format is cell-based. Particulars: dose 5-20 µM. In short, it runs like this: as §4
The target is the same in test [12]. The test is described as follows: PROTAC activity at CRBN/DYRK2 in human HeLa cells assessed as decrease in DYRK2 level by measuring reduction in fluorescence intensity at 5 to 10 uM incubated for 12 hrs by immunofluorescence based confocal laser scanning microscopy. The format is cell-based. Particulars: dose 5-10 µM. In outline:
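HeLa cells treated 5 and 10 μM for 12 h; DYRK2 immunostained, Cy3 fluorescence intensity read by confocal laser scanning microscopy and quantified.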

The target is the same in test [13]. The test is described as follows: PROTAC activity at CRBN/DYRK2 in human MDA-MB-231 cells assessed as reduction of DYRK2 protein level at 5 uM incubated for 12 hrs in presence of 3,5-bis(2-bromobenzylidene)piperidin-4-one by Western blot analysis. It is filed as cell-based.
The target is the same in test [14]. The test is described as follows: PROTAC activity at CRBN/DYRK2 in human MDA-MB-231 cells assessed as reduction in DYRK2 degradation level at 10 uM preincubated with MG132 for 2 hrs followed by compound addition and further incubated for 12 hrs by Western blot analysis. The format is cell-based. In short, it runs like this:
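MM231 cells pretreated 2 h with 10 μM MG132 (UPS inhibitor) before compound for 12 h; DYRK2 Western blot with GAPDH reference, three independent replicates, one-way ANOVA.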

Test [15] shares this target. Nature of the test: PROTAC activity at CRBN/DYRK2 in human MDA-MB-231 cells assessed as decrease in DYRK2 level at 2.5 to 10 uM incubated for 12 hrs by flow cytometry analysis. It is filed as cell-based. Particulars: dose 5-10 µM, in the assay text read “5 to 10 uM” for “2.5 to 10 uM”. In short, it runs like this: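 MM231 cells treated 12 h; DYRK2 immunostaining quantified by flow cytometry as FITC-A channel fluorescence intensity.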

Test [16] shares this target. The test is described as follows: PROTAC activity at CRBN/DYRK2 in human MDA-MB-231 cells assessed as induction of DYRK2 degradation incubated for 24 hrs by Western blot analysis. It is filed as cell-based. In outline:
as §3

Test [17] has the same target. The test is described as follows: PROTAC activity at CRBN/DYRK2 in human MDA-MB-231 cells assessed as increase in ubiquitination of DYRK2 at 10 uM incubated for 12 hrs by coimmunoprecipitation analysis. It is filed as cell-based. In short, it runs like this: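 MM231 cells pretreated with 10 μM MG132 for 2 h, then compound for 12 h; DYRK2 and ubiquitin examined by co-immunoprecipitation.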

As for `O=C(CN1C/C(=C\c2ccccc2Cl)C(=O)/C(=C/c2ccccc2Cl)C1)NCCOCCOCCOCCNc1cccc2c1C(=O)N(C1CCC(=O)NC1=O)C2=O` (centres undefined), the result in test [1] was Active.
With `CN1C(=O)CCC(N2C(=O)c3cccc(NCCOCCOCCOCCNC(=O)CN4C/C(=C\c5ccccc5Br)C(=O)/C(=C/c5ccccc5Br)C4)c3C2=O)C1=O` (centres undefined), in test [2], the outcome was inactive.
For `O=C(CN1C/C(=C\c2ccccc2F)C(=O)/C(=C/c2ccccc2F)C1)NCCOCCOCCOCCNc1cccc2c1C(=O)N(C1CCC(=O)NC1=O)C2=O` (centres undefined), the result in test [1] was Active.
`O=C(CN1C/C(=C\c2ccccc2F)C(=O)/C(=C/c2ccccc2F)C1)NCCOCCOCCNc1cccc2c1C(=O)N(C1CCC(=O)NC1=O)C2=O` (centres undefined): the outcome in test [1] was Active.
Consider `O=C1/C(=C/c2ccccc2Br)CNC/C1=C\c1ccccc1Br`, for which the IC50 in the test with MDA-MB-231 came to 4.2 µM; in [3], 0.024 µM. Besides, the Kd in [4] is 7.9 µM.
`COc1cc(/C=C/C(=O)CC(=O)/C=C/c2ccc(OC(=O)CCOCCOCCOCCNC(=O)COc3cccc4c3C(=O)N(C3CCC(=O)NC3=O)C4=O)c(OC)c2)ccc1O` (centres undefined): in test [5], the outcome was Active.
Same read-out and setting: the value for `COc1cc(/C=C/C(=O)CC(=O)/C=C/c2ccc(OC(=O)CCOCCOCCNC(=O)COc3cccc4c3C(=O)N(C3CCC(=O)NC3=O)C4=O)c(OC)c2)ccc1O` (centres undefined) was “Active”.
Regarding `O=C(CN1C/C(=C\c2ccccc2Cl)C(=O)/C(=C/c2ccccc2Cl)C1)NCCOCCOCCNc1cccc2c1C(=O)N(C1CCC(=O)NC1=O)C2=O` (centres undefined), the outcome in test [1] was Active.
Take `O=C(CN1C/C(=C\c2ccccc2Br)C(=O)/C(=C/c2ccccc2Br)C1)NCCOCCOCCOCCNc1cccc2c1C(=O)N(C1CCC(=O)NC1=O)C2=O` (centres undefined): the DC50 was determined as 3.26 µM in test [6] and 1.61 µM in test [16]. Moreover, the result in [7], in test [8], in [10], in [11], in [12] and in test [1] was Active. Moreover, the result in test [15] and in test [17] was Active. The Activity entry in [9] is “Tde”. Also, the concentration for half-maximal inhibition (IC50) with MDA-MB-231 came out at 9.1 µM. For the same compound, the outcome in test [13] and in [14] was inactive. Besides, the Kd in test [4] was 29.7 µM.
`COc1cc(/C=C/C(=O)CC(=O)/C=C/c2ccc(O)c(OC)c2)ccc1O` [CURCUMIN]: the IC50 in the test on MDA-MB-231 was above 20 µM; in [3], 0.01 µM. For the same compound, the equilibrium dissociation constant (Kd) in test [4] was found to be 14.5 µM.
As for `O=C(CN1C/C(=C\c2ccccc2Br)C(=O)/C(=C/c2ccccc2Br)C1)NCCOCCOCCNc1cccc2c1C(=O)N(C1CCC(=O)NC1=O)C2=O` (centres undefined), the result in test [1] was Active.
